Test results: ChEMBL document CHEMBL5236592, “Induction of Ferroptosis in Glioblastoma and Ovarian Cancers by a New Pyrrole Tubulin Assembly Inhibitor” (J Med Chem, 2022)

Biological target: Tubulin (Homo sapiens) (UniProt P68371+Q9H4B7+P0DPH7+P68366+Q13509+Q71U36+P04350+Q3ZCM7+P07437+P68363+Q9BQE3+Q6PEY2+Q13885+Q9BVA1+Q9BUF5)
Test: Inhibition of [3H]colchicine binding to tubulin (unknown origin) at 1 uM incubated for 10 mins relative to control
Type: protein-complex assay
Outline: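 Tubulin at 1.0 μM mixed with 5.0 μM [3H]colchicine and inhibitor at 1.0 μM, incubated 10 min at 37 °C.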

SMILES	inhibition [%]
COc1cc(C(=O)c2cn(-c3ccccn3)cc2-c2ccco2)cc(OC)c1OC	66
COc1cc(C(=O)c2cn(-c3ccccn3)cc2-c2ccccc2)cc(OC)c1OC	69
